Assay results: paper PMC4506969 (International Journal for Parasitology: Drugs and Drug …, 2015)
Values joined by “and” are separate entries in the source; they are usually repeats but may differ in a detail not shown here. Identical values can stand only once. Like-named read-outs stand apart in the source and are kept apart here.

What was measured:
P. falciparum 3D7 = test: microbe, parasite or virus in culture; assay type: cell-based; details: Plasmodium falciparum, 3D7, read-out: P. falciparum IC50 3D7
P. falciparum Dd2 = test: P. falciparum growth inhibition assay, [3H] hypoxanthine incorporation, Dd2 line; assay type: cell-based; details: Plasmodium falciparum, DD2, read-out: P. falciparum IC50 Dd2
[1] = system: asexual-stage P. falciparum; test: P. falciparum asexual-stage growth inhibition, line not specified or both lines; assay type: cell-based, Plasmodium falciparum; details: for IC50 / IC90: Plasmodium falciparum; for IC50: 3D7|DD2, read-out: IC50 against 3D7 and Dd2 P. falciparum lines; for IC90: in Homo sapiens, read-out: P. falciparum IC90; for P. falciparum SI (Selectivity Index): mammalian cell IC50/P. falciparum IC50, larger values indicate greater parasite selectivity
[2] = system: T. b. brucei 427 bloodstream trypanosomes; test: T. b. brucei growth inhibition assay; assay type: cell-based, Trypanosoma brucei brucei; details: for IC50: read-out: T. b. brucei IC50; for IC90: in Homo sapiens, read-out: T. b. brucei IC90; for T. b. brucei SI (Selectivity Index): mammalian cell IC50/T. brucei IC50
[3] = system: Neonatal foreskin fibroblast (NFF) cells; test: NFF cytotoxicity assay; assay type: cell-based; details: Homo sapiens, 72 h, read-out: Mammalian cell IC50 NFF
HEK293 cells = test: HEK293 cytotoxicity assay; assay type: cell-based; details: read-out: Mammalian cell IC50 HEK 293
[4] = system: tetra-acetylated histone H4 in P. falciparum 3D7 trophozoites; test: Protein hyperacetylation assay, Western blot, anti-tetra-acetyl histone H4; assay type: cell-based, Plasmodium falciparum; details: 3× IC50, 3 h; for Hyperacetylation, anti-(tetra) acetyl H4 antibody (words): vs vehicle control
Procedure, shortened: (§1)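 Synchronous trophozoite-stage 3D7-infected erythrocytes (3–5% parasitemia, 5% haematocrit) were exposed for 3 h, with controls of 0.05% DMSO vehicle, chloroquine and a reference HDAC inhibitor. Lysis used 0.15% saponin, then PBS washes, SDS-PAGE and PVDF blotting. Rabbit primaries ran overnight at 4 °C: tetra-acetyl H4 1:2000, H3K9 1:1000, H3 N-terminus 1:500. Membranes were stripped at pH 2 and reprobed with anti-RAP2. Densitometry was RAP2-normalised and expressed as fold change vs vehicle (=1).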

recombinant PfHDAC1 = molecular target: T1, recombinant PfHDAC1 (Plasmodium falciparum, UniProt Q7K6A1); test: Deacetylase activity assay, recombinant PfHDAC1; assay type: biochemical; details: mean (±SD) of two independent assays; for inhibition at 1 µM: read-out: PfHDAC1 % inhibition at 1 μM, 1 μM
T1 sequence (Q7K6A1 1-449): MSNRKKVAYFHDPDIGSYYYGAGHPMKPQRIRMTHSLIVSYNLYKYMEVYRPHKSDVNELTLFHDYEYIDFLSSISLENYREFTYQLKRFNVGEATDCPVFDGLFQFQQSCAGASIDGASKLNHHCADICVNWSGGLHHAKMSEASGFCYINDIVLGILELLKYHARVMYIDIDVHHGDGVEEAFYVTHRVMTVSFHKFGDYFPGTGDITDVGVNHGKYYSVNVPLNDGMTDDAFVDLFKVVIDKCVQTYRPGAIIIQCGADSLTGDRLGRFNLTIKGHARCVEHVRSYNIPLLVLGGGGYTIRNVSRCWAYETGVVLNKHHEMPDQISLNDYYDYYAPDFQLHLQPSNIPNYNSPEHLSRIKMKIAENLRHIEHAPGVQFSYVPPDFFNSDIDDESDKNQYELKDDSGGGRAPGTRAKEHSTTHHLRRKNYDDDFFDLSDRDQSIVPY
Procedure, shortened: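 Recombinant PfHDAC1 (32 ng/ml) was incubated with test compound or control at 1 μM, or with vehicle (0.5% DMSO). Ac-RGK(Ac)-AMC fluorogenic substrate was added for 1 h at 37 °C, then activator solution for 10 min at room temperature. Fluorescence (ex 350–380/em 440–460 nm) was read within 60 min. Percent inhibition was calculated versus DMSO controls from two independent assays, each in duplicate.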

T. b. brucei = details: read-out: T. b. brucei growth IC50; ref Carrillo et al., 2015; cited from earlier work
[5] = system: acetyl histone H3 lysine 9 in P. falciparum 3D7 trophozoites; test: Protein hyperacetylation assay, Western blot, anti-acetyl histone H3 lysine 9; assay type: cell-based, Plasmodium falciparum; details: 3× IC50, 3 h
Procedure, shortened: as §1

[6] = system: acetyl histone H3 N-terminus in P. falciparum 3D7 trophozoites; test: Protein hyperacetylation assay, Western blot, anti-acetyl histone H3 N-terminus; assay type: cell-based, Plasmodium falciparum; details: 3× IC50, 3 h
Procedure, shortened: as §1

P. falciparum = details: read-out: P. falciparum in vitro growth IC50; ref Patel et al., 2009; cited from earlier work
[7] = system: sexual stage P. falciparum gametocytes; details: ref Sun et al., 2014, cited from earlier work; for IC50: read-out: Sexual stage P. falciparum gametocytes IC50
[8] = HEK293 cytotoxicity assay; assay type: cell-based; details: human, HEK293 cells
early stage gametocytes = details: read-out: Early stage gametocytes IC50; ref Trenholme et al., 2014; cited from earlier work
late stage gametocytes = details: read-out: Late stage gametocytes IC50; ref Trenholme et al., 2014; cited from earlier work

Compound | IC50 (P. falciparum 3D7) | IC50 (P. falciparum Dd2) | IC90 [1] | P. falciparum SI (Selectivity Index) [1] | Times less active against T.b. brucei than P. falciparum [2] | IC50 ([2]; Trypanosoma brucei, 48 h) | IC90 ([2]; Trypanosoma brucei) | T. b. brucei SI (Selectivity Index) [2] | IC50 [3] | IC50 (HEK293 cells; Homo sapiens, HEK293, 48 h) | Hyperacetylation, anti-(tetra) acetyl H4 antibody (words) [4] | inhibition at 1 µM (recombinant PfHDAC1) | other results
O=C(/C=C/c1cccc(S(=O)(=O)Nc2ccccc2)c1)NO [Belinostat, belinostat] | 60 nM | 130 nM | 120 nM | 11–40 | ~100 times | 2610 nM | 3640 nM | <1 | 2370 nM | 1420 nM | caused hyperacetylation | 78.5 ± 4.7% | IC50 [1]: < 200 nM; Fold increase in acetylation signal, anti-(tetra) acetyl H4 antibody ([4]; relative density vs DMSO control, normalised to RAP2): > 1.3 fold; IC50 (T. b. brucei): 2200 nM
CCN(CC)CCCC(C)Nc1ccnc2cc(Cl)ccc12 (stereo not drawn) [Chloroquine, chloroquine] | 10 nM | 80 nM |  | 612–4893 |  | 9920 nM |  | 5 | 48900 nM |  | did not result in hyperacetylation |  | 
CC(=O)NCC(=O)O.CC(=O)NCC(=O)O.N=C(N)c1ccc(N=NNc2ccc(C(=N)N)cc2)cc1 [Diminazene aceturate, diminazene aceturate] |  |  |  |  |  |  |  | >617 |  |  |  |  | IC50 ([2]; 427 bloodstream form, 48 h exposure): 60 nM; IC50 (HEK293 cells; 48 h exposure, resazurin): > 37000 nM
Cc1[nH]c2ccccc2c1CCNCc1ccc(/C=C/C(=O)NO)cc1 [Panobinostat, panobinostat] | 10 nM | 30 nM | 10 nM |  | ~100 times | 1690 nM | 3280 nM |  | 70 nM |  | did not increase acetylation | ~100% | Hyperacetylation, anti-(tetra) acetyl H4 antibody (words) ([4]; listed as panobinostat): did not result in hyperacetylation; Hyperacetylation, anti-histone H3 lysine 9 antibody [5]: cause hyperacetylation; Hyperacetylation, anti-histone H3 N-terminus antibody [6]: did not increase acetylation; IC50 (P. falciparum): ~20 nM; IC50 (T. b. brucei): 1600 nM; IC50 [7]: 940 nM
N=C(N)c1ccc(OCCCCCOc2ccc(C(=N)N)cc2)cc1 [Pentamidine] |  |  |  |  |  | 4 nM |  | >173 |  | > 690 nM |  |  | 
COc1ccc(C[C@H](N)C(=O)N[C@H]2[C@@H](O)[C@H](n3cnc4c(N(C)C)ncnc43)O[C@@H]2CO)cc1 [Puromycin, puromycin] |  |  |  |  |  |  |  |  |  |  |  |  | IC50 at 48 h [8]: 797 nM
C/C=C1\NC(=O)[C@H]2CSSCC/C=C/[C@H](CC(=O)N[C@H](C(C)C)C(=O)N2)OC(=O)[C@H](C(C)C)NC1=O [Romidepsin, romidepsin] | 90 nM | 130 nM | 180 nM | <1 |  | 35 nM | 100 nM | <1 | 1 nM | < 5 nM | caused hyperacetylation | 48.3 ± 39.3% | IC50 [1]: < 200 nM; Fold increase in hyperacetylation, anti-histone H3 lysine 9 antibody ([5]; vs vehicle control): 5–6 fold; IC50 [7]: 640 nM; Selectivity for gametocytes compared to the mammalian cell line HepG2 [7]: > 10 fold
CC(/C=C/C(=O)NO)=C\[C@@H](C)C(=O)c1ccc(N(C)C)cc1 [TSA, trichostatin A] |  |  |  |  |  |  |  |  |  |  |  |  | PfHDAC1 % inhibition at 1 μM (recombinant PfHDAC1; 1 μM): ~100% and 98.9 ± 1.5%; IC50 (early stage gametocytes): 90 nM; IC50 (late stage gametocytes): 70 nM
O=C(CCCCCCC(=O)Nc1ccccc1)NO [Vorinostat, suberoylanilide hydroxamic acid] |  |  |  |  | ~100 times |  | 18700 nM |  |  |  |  | 59.8 ± 12.7% | IC50 (late stage gametocytes): 810 nM
